According to ChEMBL document CHEMBL1139356, “New uracil dimers showing erythroid differentiation inducing activities” (J Med Chem, 2009):
Activity calls are given as the source filed them. No cut-off for these calls is given here.

How the values were obtained:
K562 [1] = experiment: Inhibition of erythroid differentiation in human K562 cell assessed benzidine positive cells at 2 mM after 6 days by benzidine staining assay; format: functional; parameters: scale not given: the % may be the effect or the level left
Outline: (§1)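 K562 cells seeded at 30 000 cells/mL and cultured with compound at the stated concentration for a 6-day induction period. Benzidine staining scores the percentage of hemoglobin-containing (benzidine-positive) cells. Values are average ± SD of three independent experiments.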

K562 [2] = experiment: Antiproliferative activity against human K562 cells after 4 days; format: functional, cell-based; conditions: K562, 96 h
K562 [3] = experiment: Inhibition of erythroid differentiation in human K562 cell assessed benzidine positive cells at 100 uM after 6 days by benzidine staining assay; format: functional; parameters: scale not given: the % may be the effect or the level left; outline: as §1
K562 [4] = experiment: Inhibition of erythroid differentiation in human K562 cell assessed benzidine positive cells at 200 uM after 6 days by benzidine staining assay; format: functional; outline: as §1
K562 [5] = experiment: Inhibition of erythroid differentiation in human K562 cell assessed benzidine positive cells at 400 uM after 6 days by benzidine staining assay; format: functional
Outline: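 K562 cells cultured with 400 µM compound for 6 days. The proportion of hemoglobin-containing cells was scored by benzidine staining. Values are average ± SD of four independent experiments.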

K562 [6] = experiment: Inhibition of erythroid differentiation in human K562 cell assessed benzidine positive cells at 600 uM after 6 days by benzidine staining assay; format: functional; outline: as §1
K562 [7] = experiment: Inhibition of erythroid differentiation in human K562 cell assessed benzidine positive cells at 300 uM after 6 days by benzidine staining assay; format: functional; parameters: scale not given: the % may be the effect or the level left; outline: as §1
RD = experiment: Antiproliferative activity against human RD cells after 4 days; format: functional, cell-based; conditions: 96 h
MDA-MB-231 = experiment: Antiproliferative activity against human MDA-MB-231 cells after 4 days; format: functional, cell-based; conditions: MDA-MB-231, 96 h
MCF7 = experiment: Antiproliferative activity against human MCF7 cells after 4 days; format: functional, cell-based; conditions: MCF7, 96 h
[8] = Antiproliferative activity against human IB3-1 cells after 4 days; format: functional, cell-based; conditions: IB3-1, 96 h
K562 [9] = experiment: Antiproliferative activity against human K562 cells after 4 days; conditions: K562, 96 h
K562 [10] = experiment: Inhibition of erythroid differentiation in human K562 cell assessed benzidine positive cells at 1 mM after 6 days by benzidine staining assay; format: functional; parameters: scale not given: the % may be the effect or the level left; outline: as §1
K562 [11] = experiment: Inhibition of erythroid differentiation in human K562 cell assessed benzidine positive cells at 500 nM after 6 days by benzidine staining assay; format: functional; parameters: scale not given: the % may be the effect or the level left; conditions: in the assay text read “at 100 nM” for “at 500 nM”; outline: as §1
K562 [12] = experiment: Inhibition of erythroid differentiation in human K562 cell assessed benzidine positive cells at 800 uM after 6 days by benzidine staining assay; format: functional; parameters: scale not given: the % may be the effect or the level left; outline: as §1

CCCC(=O)O [BUTYRIC ACID]
Activity (K562 [1]): 32.5%

CCCCCCCCn1cc(C(=O)NCc2ccccc2)c(=O)[nH]c1=O
IC50 (K562 [2]): 75 µM
Activity (K562 [3]): 5%
Activity (K562 [4]): inactive
Activity (K562 [5]): inactive
Activity (K562 [6]): inactive

CCCCCCCCn1cc(C(=O)O)c(=O)[nH]c1=O
IC50 (K562 [2]): 247 µM
Activity (K562 [7]): 30%

CCCCCCCCn1cc(C(=O)NCc2ccc3ccc(CNC(=O)c4cn(CCCCCCCC)c(=O)[nH]c4=O)cc3c2)c(=O)[nH]c1=O
IC50 (K562 [2]): 517 µM
Activity (K562 [5]): 52%
IC50 (RD): 76.6 µM
IC50 (MDA-MB-231): 171 µM
IC50 (MCF7): 197 µM
IC50 [8]: 505 µM
Activity (K562 [6]): 78%
IC50 (K562 [9]): 517 µM

CO[C@H]1C[C@@H]2CC[C@@H](C)[C@@](O)(O2)C(=O)C(=O)N2CCCC[C@H]2C(=O)O[C@H]([C@H](C)C[C@@H]2CC[C@@H](O)[C@H](OC)C2)CC(=O)[C@H](C)/C=C(\C)[C@@H](O)[C@@H](OC)C(=O)[C@H](C)C[C@H](C)/C=C/C=C/C=C/1C [SIROLIMUS]
Activity (K562 [10]): 75.5%

CCCCCCCCn1cc(C(=O)NCCCCCCNC(=O)c2cn(CCCCCCCC)c(=O)[nH]c2=O)c(=O)[nH]c1=O
IC50 (K562 [2]): 600 µM
Activity (K562 [6]): 40%

CO[C@H](C(=O)[C@@H](O)[C@@H](C)O)[C@@H]1Cc2cc3cc(O[C@H]4C[C@@H](O[C@@H]5C[C@@H](O)[C@H](O)[C@@H](C)O5)[C@H](O)[C@@H](C)O4)c(C)c(O)c3c(O)c2C(=O)[C@H]1O[C@H]1C[C@@H](O[C@@H]2C[C@@H](O)[C@@H](O[C@@H]3C[C@](C)(O)[C@H](O)[C@@H](C)O3)[C@@H](C)O2)[C@H](O)[C@@H](C)O1 [PLICAMYCIN]
Activity (K562 [11]): 86.8%

CCCCCCCCn1cc(C(=O)NCc2cccc(CNC(=O)c3cn(CCCCCCCC)c(=O)[nH]c3=O)c2)c(=O)[nH]c1=O
IC50 (K562 [2]): 247 µM
Activity (K562 [4]): 40%

CCCCNC(=O)c1cn(C)c(=O)[nH]c1=O
IC50 (K562 [2]): 536 µM
Activity (K562 [12]): 5%

CCCCCCCCn1cc(C(=O)NCCCCCCCCNC(=O)c2cn(CCCCCCCC)c(=O)[nH]c2=O)c(=O)[nH]c1=O
IC50 (K562 [2]): 420 µM
Activity (K562 [6]): 45%

CCCCCCCCn1cc(C(=O)NCCCCCCCNC(=O)c2cn(CCCCCCCC)c(=O)[nH]c2=O)c(=O)[nH]c1=O
IC50 (K562 [2]): 220 µM
Activity (K562 [6]): 50%

COC(=O)c1c[nH]c(=O)[nH]c1=O [ISOOROTIC ACID METHYL ESTER]
IC50 (K562 [2]): > 800 µM
Activity (K562 [12]): 5%

CCOC(=O)Cn1cc(C(=O)NCCOCCNC(=O)c2cn(CC(=O)OCC)c(=O)[nH]c2=O)c(=O)[nH]c1=O
IC50 (K562 [2]): > 800 µM
Activity (K562 [12]): 1%
